In brackets after ≈: the same amount, converted by molar mass. Activity calls are given as the source filed them. The calls are words filed in the database; no cut-off is given here.
Tests used:
[1] = Cytotoxicity against MEF at 100 to 1024 ug/ml; type: toxicity, cell-based; settings: mouse, dose 100-1024 µg/ml
Pseudomonas aeruginosa [2] = test: Anti-virulence effect in Pseudomonas aeruginosa PAO1 assessed as inhibition of pyocyanin production at 25 ug/ml; type: functional; design: scale not given: the % may be the effect or the level left; settings: dose 25 µg/ml
Procedure, shortened: (§1)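 Overnight PAO1 culture in LB at 37 °C, diluted to OD600 0.05 and subcultured 5–7 h to mid-log phase, then re-diluted to OD600 0.05. Grown 18 h at 37 °C and 200 rpm with compound (6.25, 12.5, 25 μg mL−1) or DMSO. Supernatant extracted into chloroform, back-extracted into 0.2 M HCl, read at 520 nm.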

Pseudomonas aeruginosa [3] = test: Downregulation of sodB gene expression in Pseudomonas aeruginosa PAO1 assessed as fold decrease at 25 ug/ml by RT-qPCR analysis; type: functional; settings: dose 25.0 µg/ml
Pseudomonas aeruginosa [4] = test: Downregulation of rhlI gene expression in Pseudomonas aeruginosa PAO1 assessed as fold decrease at 25 ug/ml by RT-qPCR analysis; type: functional; settings: dose 25 µg/ml
Pseudomonas aeruginosa [5] = test: Inhibition of biofilm formation in Pseudomonas aeruginosa PAO1 assessed as reduction in biofilm by measuring scattered appearance at 25 ug/ml incubated for 24 hrs by scanning electron microscopic assay; type: functional, organism-based; settings: dose 25.0 µg/ml
Procedure, shortened: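 PAO1 biofilms on coverslips treated with compound at 6.25, 12.5 or 25 μg mL−1 or DMSO. Coverslips PBS-washed, fixed in 2.5% glutaraldehyde, ethanol-dehydrated, freeze-dried, gold-coated and imaged by SEM.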

Pseudomonas aeruginosa [6] = test: Downregulation of pqsR gene expression in Pseudomonas aeruginosa PAO1 assessed as fold decrease at 25 ug/ml by RT-qPCR analysis; type: functional; settings: dose 25 µg/ml
[7] = Inhibition of quorum sensing system in Pseudomonas aeruginosa PAO1 assessed as reduction in C4-HSL level at 50 ug/ml incubated for 24 hrs by LC-MS/MS method; settings: dose 50.0 µg/ml
Pseudomonas aeruginosa [8] = test: Anti-virulence effect in Pseudomonas aeruginosa PAO1 assessed as inhibition of EPS production at 25 ug/ml; type: functional; design: scale not given: the % may be the effect or the level left; settings: dose 25 µg/ml
Procedure, shortened: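 PAO1 grown with compound (6.25–25 μg mL−1) in 24-well plates for 24 h at 37 °C and 180 rpm; DMSO and RSV (25 μg mL−1) as controls. Biofilms washed with water, then treated with 0.9% NaCl, 5% phenol and 0.2% hydrazine sulfate. Held 1 h in the dark, read at OD490. Three independent experiments.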

Erythrocyte = test: Cytotoxicity against mouse RBC at 100 to 1024 ug/ml; type: toxicity, cell-based; settings: dose 100-1024 µg/ml
Pseudomonas aeruginosa [9] = test: Induction of biofilm eradication in Pseudomonas aeruginosa PAO1 at 25 ug/ml by crystal violet staining based assay; type: functional; settings: dose 25 µg/ml
Procedure, shortened: (§2)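 PAO1 biofilms grown overnight at 37 °C in LB in 24-well plates, washed with PBS, then fresh LB with compound added and grown overnight again. Washed, methanol-fixed, crystal violet stained, ethanol solubilised, read at OD570. DMSO negative, resveratrol positive control.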

[10] = Inhibition of quorum sensing system in Pseudomonas aeruginosa PAO1 assessed as reduction in C4-HSL level at 25 ug/ml incubated for 24 hrs by LC-MS/MS method; settings: dose 25.0 µg/ml
HEK-293T = test: Cytotoxicity against human HEK293T cells by CCK8 assay; type: functional, cell-based
Procedure, shortened: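 HEK293T cell viability by CCK-8; IC50 determined.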

[11] = Inhibition of quorum sensing system in Pseudomonas aeruginosa PAO1 assessed as reduction in C4-HSL level at 6.25 to 25 ug/ml incubated for 24 hrs by LC-MS/MS method; settings: dose 6.25-25 µg/ml
Pseudomonas aeruginosa [12] = test: Antibacterial activity against Pseudomonas aeruginosa PAO1 by serial dilution method; type: functional
Procedure, shortened: (§3)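 PAO1 in LB, 37 °C. MIC by CLSI 2-fold serial dilution in Mueller–Hinton broth, inoculum 1–5 × 10^5 CFU mL−1, DMSO stocks. Growth curves: overnight culture diluted to OD600 = 0.05, subcultured to mid-log, rediluted to OD600 = 0.05, 3 mL with compound; OD620 read at 1, 3, 5, 7, 9, 11 and 24 h at 37 °C; DMSO negative control.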

Pseudomonas aeruginosa [13] = test: Anti-virulence effect in Pseudomonas aeruginosa PAO1 assessed as decrease in protease level at 25 ug/ml; type: functional; design: scale not given: the % may be the effect or the level left; settings: dose 25 µg/ml
Procedure, shortened: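 Overnight PAO1 culture diluted 1:100 into LB with compound (6.25–25 μg mL−1), grown at 37 °C and 180 rpm; DMSO and RSV (25 μg mL−1) as controls. Culture supernatant mixed with 2% azocasein in 1 M Tris–HCl pH 8.0 for 15 min at 37 °C. Reaction stopped with 10% TCA, centrifuged, NaOH added, read at OD440.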

Pseudomonas aeruginosa [14] = test: Downregulation of rhlR gene expression in Pseudomonas aeruginosa PAO1 assessed as fold decrease at 25 ug/ml by RT-qPCR analysis; type: functional; settings: dose 25 µg/ml
[15] = Inhibition of quorum sensing system in Pseudomonas aeruginosa PAO1 assessed as reduction in 3-oxo-C12-HSL level at 25 ug/ml incubated for 24 hrs by LC-MS/MS method; settings: dose 25.0 µg/ml
Pseudomonas aeruginosa [16] = test: Downregulation of sucD gene expression in Pseudomonas aeruginosa PAO1 assessed as fold decrease at 25 ug/ml by RT-qPCR analysis; type: functional; settings: dose 25 µg/ml
Pseudomonas aeruginosa [17] = test: Anti-virulence effect in Pseudomonas aeruginosa PAO1 assessed as inhibition of pyocyanin production at 6.25 ug/ml; type: functional; design: scale not given: the % may be the effect or the level left; settings: dose 6.25 µg/ml; procedure, shortened: as §1
Pseudomonas aeruginosa [18] = test: Inhibition of biofilm formation in Pseudomonas aeruginosa PAO1 incubated for 24 hrs crystal violet staining based SEM assay; type: functional, organism-based
Pseudomonas aeruginosa [19] = test: Inhibition of biofilm formation in Pseudomonas aeruginosa PAO1 at 6.25 ug/ml incubated for 24 hrs crystal violet staining based assay; type: functional
Procedure, shortened: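 PAO1 grown statically for 24 h in LB ± compound in 24-well plates. Planktonic cells removed; attached cells stained with 0.05% crystal violet, rinsed, dissolved in 95% ethanol, read at OD570. DMSO negative, resveratrol positive control; SD from three independent experiments.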

[20] = Inhibition of quorum sensing system in Pseudomonas aeruginosa PAO1 assessed as reduction in 3-oxo-C12-HSL level at 50 ug/ml incubated for 24 hrs by LC-MS/MS method; settings: dose 50.0 µg/ml
[21] = Inhibition of quorum sensing system in Pseudomonas aeruginosa PAO1 assessed as reduction in C4-HSL level at 12.5 ug/ml incubated for 24 hrs by LC-MS/MS method; settings: dose 12.5 µg/ml
[22] = Inhibition of quorum sensing system in Chromobacterium violaceum CV026
Procedure, shortened: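 Plate screen. CV026 grown overnight in LB with 50 μg ml−1 kanamycin; 15 μl seeded into 15 ml LB agar (1.0% agarose) containing 20 μM C4-HSL. PAO1 plates run in parallel. Test colonies inoculated by toothpick, incubated overnight at 37 °C. Ring of colourless viable cells around the colony scored as inhibition.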

Pseudomonas aeruginosa [23] = test: Antibacterial activity against Pseudomonas aeruginosa PAO1 assessed as bacterial growth inhibition at 6.25 to 25 ug/ml by serial dilution method; type: functional, organism-based; settings: dose 6.25-25 µg/ml; procedure, shortened: as §3
Pseudomonas aeruginosa [24] = test: Downregulation of sdhB gene expression in Pseudomonas aeruginosa PAO1 assessed as fold decrease at 25 ug/ml by RT-qPCR analysis; type: functional; settings: dose 25 µg/ml
Pseudomonas aeruginosa [25] = test: Induction of biofilm eradication in Pseudomonas aeruginosa PAO1 at 12.5 ug/ml by crystal violet staining based assay; type: functional; settings: dose 12.5 µg/ml; procedure, shortened: as §2

## Cc1cccc(C#N)c1Cc1c[nH]c2ccccc12
[1]
  Activity: Toxic
Pseudomonas aeruginosa [2]
  Activity: 73%
Pseudomonas aeruginosa [3]
  fold change (FC): 1.82
Pseudomonas aeruginosa [4]
  fold change (FC): 7.3
Pseudomonas aeruginosa [5]
  inhibition: Active
Pseudomonas aeruginosa [6]
  fold change (FC): 7.41
[7]
  inhibition: 19%
Pseudomonas aeruginosa [8]
  Activity: 37%
Erythrocyte
  Activity: Toxic
Pseudomonas aeruginosa [9]
  Activity: 57%
[10]
  inhibition: 51%
HEK-293T
  IC50: 59 µM
[11]
  inhibition: Active
Pseudomonas aeruginosa [12]
  MIC: 96 µg/mL (≈ 390 µM)
Pseudomonas aeruginosa [13]
  Activity: 51%
Pseudomonas aeruginosa [14]
  fold change (FC): 9.71
[15]
  inhibition: 60%
Pseudomonas aeruginosa [16]
  fold change (FC): 5.65
Pseudomonas aeruginosa [17]
  Activity: 41%
Pseudomonas aeruginosa [18]
  inhibition: Dose-dependent-effect
Pseudomonas aeruginosa [19]
  inhibition at 6.25 µg/mL: 32%
[20]
  inhibition: 41%
[21]
  inhibition: 61%
[22]
  inhibition: Active; Showed Higher Activity
Pseudomonas aeruginosa [23]
  Activity: inactive
Pseudomonas aeruginosa [24]
  fold change (FC): 2.87
Pseudomonas aeruginosa [25]
  Activity: 50%
